Data reported in ChEMBL document CHEMBL4602642, “Pyrola incarnata demonstrates neuroprotective effects against β-amyloid-induced memory impairment in mice” (Bioorg Med Chem Lett, 2020).
Active and inactive are the calls of the source. The rule behind the calls is not given here.

Legend:
[1] = Effect on locomotory activity in C57BL/6 mouse model of amyloid beta (25 to 35) peptide-induced memory impairment assessed as change in mean speed at 14 to 56 mg/kg, po administered via gavage measured for 5 mins by open field test; type: ADME, organism-based; details: in vivo
How it was run: (§1)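 Open-field test after intracerebroventricular Aβ25–35 and dosing at 14, 28 or 56 mg/kg or vehicle. Line crossings and mean speed were counted during a 5-minute session. Results are mean ± SEM.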

Mus musculus [2] = assay: Cognitive enhancing effect in C57BL/6 mouse model of amyloid beta (25 to 35) peptide-induced memory impairment assessed as reduction in escape latency time to find removed platform position at 14 mg/kg, po administered via gavage and measured on 5th day by Morris water maze test; type: functional, organism-based
How it was run: (§2)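 Mice given intracerebroventricular Aβ25–35 received 14, 28 or 56 mg/kg, or an equal volume of vehicle. Morris water maze: swim speed taken on day 1, escape latency recorded in training sessions, probe trial on day 6 with the platform removed (time to target and platform crossings scored). n = 9 per group, mean ± SEM.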

Mus musculus [3] = assay: Cognitive enhancing effect in orally dosed C57BL/6 mouse model of amyloid beta (25 to 35) peptide-induced memory impairment assessed as reduction in escape latency time to find removed platform position measured on 4th day by Barnes maze test; type: functional, organism-based
How it was run: (§3)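 Mice given Aβ25–35 by intracerebroventricular injection were run in a Barnes maze. Latency to enter the escape box was recorded over the training sessions, and latency and mistake counts were scored in the probe trial. Results are mean ± SEM.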

Mus musculus [4] = assay: Cognitive enhancing effect in C57BL/6 mouse model of amyloid beta (25 to 35) peptide-induced memory impairment assessed as reduction in mistake time to find removed platform position at 56 mg/kg, po administered via gavage and measured on 4th day by Barnes maze test; type: functional, organism-based
How it was run: (§4)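 Barnes maze in mice given intracerebroventricular Aβ25–35: latency to enter the escape box over the training days, plus latency and mistake counts in the probe trial, each compared with the vehicle-treated Aβ25–35 group. Results are mean ± SEM.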

Mus musculus [5] = assay: Cognitive enhancing effect in orally dosed C57BL/6 mouse model of amyloid beta (25 to 35) peptide-induced memory impairment assessed as increase in crossing numbers of target quadrants administered via gavage and measured on 6th day by Morris water maze test; type: functional, organism-based; how it was run: as §2
Mus musculus [6] = assay: Cognitive enhancing effect in C57BL/6 mouse model of amyloid beta (25 to 35) peptide-induced memory impairment assessed as reduction in escape latency time to find removed platform position at 56 mg/kg, po administered via gavage and measured on 5th day by Morris water maze test; type: functional, organism-based; details: in the assay text read “6th day” for “5th day”; how it was run: as §2
Mus musculus [7] = assay: Cognitive enhancing effect in C57BL/6 mouse model of amyloid beta (25 to 35) peptide-induced memory impairment assessed as reduction in escape latency time to find removed platform position at 14 to 56 mg/kg, po administered via gavage and measured on 6th day by Morris water maze test; type: functional, organism-based; how it was run: as §2
Mus musculus [8] = assay: Cognitive enhancing effect in C57BL/6 mouse model of amyloid beta (25 to 35) peptide-induced memory impairment assessed as reduction in time to reach the target quadrants at 14 to 56 mg/kg, po administered via gavage and measured on 6th day by Morris water maze test; type: functional, organism-based; how it was run: as §2
Mus musculus [9] = assay: Neuroprotective activity in amyloid beta (25 to 35) peptide-induced memory impairment C57BL/6 mouse model assessed as reduction in amyloid beta (25 to 35) peptide deposition at 14 to 56 mg/kg, po administered via gavage by DAPI staining based immunohistochemical analysis; type: functional, organism-based
How it was run: (§5)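 Hippocampal sections from Aβ25–35-injected mice after long-term dosing were immunostained for Aβ25–35 (red) and Iba-1 (green) with DAPI counterstain. Integral optical density was quantified and given as mean ± SEM.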

Mus musculus [10] = assay: Neuroprotective activity in orally dosed amyloid beta (25 to 35) peptide-induced memory impairment C57BL/6 mouse model assessed as increase in Iba1 expression administered via gavage by DAPI staining based immunohistochemical analysis; type: functional, organism-based; how it was run: as §5
Mus musculus [11] = assay: Cognitive enhancing effect in C57BL/6 mouse model of amyloid beta (25 to 35) peptide-induced memory impairment assessed as reduction in escape latency time to find removed platform position at 56 mg/kg, po administered via gavage and measured on 4th day by Barnes maze test; type: functional, organism-based; how it was run: as §4
Mus musculus [12] = assay: Neuroprotective activity in amyloid beta (25 to 35) peptide-induced memory impairment C57BL/6 mouse model assessed as increase in number of microglia expression at 14 to 56 mg/kg, po administered via gavage by DAPI staining based immunohistochemical analysis; type: functional, organism-based; how it was run: as §5
[13] = Effect on locomotory activity in C57BL/6 mouse model of amyloid beta (25 to 35) peptide-induced memory impairment assessed as change in number of line crossing at 14 to 56 mg/kg, po administered via gavage measured for 5 mins by open field test; type: ADME, organism-based; details: in vivo; how it was run: as §1
[14] = Effect on locomotory activity in C57BL/6 mouse model of amyloid beta (25 to 35) peptide-induced memory impairment assessed as change in mean speed of swimming at 14 to 56 mg/kg, po administered via gavage by Morris water maze test; type: ADME, organism-based; details: in vivo; how it was run: as §2
Mus musculus [15] = assay: Neuroprotective activity in orally dosed amyloid beta (25 to 35) peptide-induced memory impairment C57BL/6 mouse model assessed as reduction in amyloid beta (25 to 35) peptide deposition administered via gavage by DAPI staining based immunohistochemical analysis; type: functional, organism-based; how it was run: as §5
Mus musculus [16] = assay: Cognitive enhancing effect in orally dosed C57BL/6 mouse model of amyloid beta (25 to 35) peptide-induced memory impairment assessed as reduction in mistake time to find removed platform position measured on 4th day by Barnes maze test; type: functional, organism-based; how it was run: as §3
Mus musculus [17] = assay: Cognitive enhancing effect in C57BL/6 mouse model of amyloid beta (25 to 35) peptide-induced memory impairment assessed as reduction in escape latency time to find removed platform position at 28 mg/kg, po administered via gavage and measured on 5th day by Morris water maze test; type: functional, organism-based; how it was run: as §2

C[C@H]1[C@H](C)CC[C@]2(C(=O)O)CC[C@]3(C)C(=CC[C@@H]4[C@@]5(C)CC[C@H](O)C(C)(C)[C@@H]5CC[C@]43C)[C@H]12 [URSOLIC ACID]
Activity [1]: Non-Toxic
Activity (Mus musculus [2]): Active
Activity (Mus musculus [3]): Dose-dependent effect
Activity (Mus musculus [4]): Active
Activity (Mus musculus [5]): Dose-dependent effect
Activity (Mus musculus [6]): Active
Activity (Mus musculus [7]): Active
Activity (Mus musculus [8]): Active
Activity (Mus musculus [9]): Active
Activity (Mus musculus [10]): Dose-dependent effect
Activity (Mus musculus [11]): Active
Activity (Mus musculus [12]): Active
Activity [13]: Non-Toxic
Activity [14]: Non-Toxic
Activity (Mus musculus [15]): Dose-dependent effect
Activity (Mus musculus [16]): Dose-dependent effect
Activity (Mus musculus [17]): Active
